Data reported in ChEMBL document CHEMBL1123088, “Synthesis and characterization of selected heteroarotinoids. Pharmacological activity as assessed in vitamin A deficient hamster tracheal organ cultures. Single-crystal X-ray diffraction analysis of 4,4-dimethylthiochroman-6-yl methyl ketone 1,1-dioxide and ethyl …” (1985).
Blank lines part the entries; values can stand above or below the molecule they belong to.

Legend:
Cricetinae gen. sp. [1] = assay: Dose for reversal of keratinization in epithelium of 50% of retinoid-deficient hamster tracheas in organ culture; type: functional, Cricetulus griseus; details: Trachea, read-out: ED50 (the source's name)
Procedure, shortened: (§1)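 Tracheas taken from vitamin A-deficient hamsters were kept in organ culture and scored for reversal of squamous keratinization of the epithelium. All-trans-retinoic acid was run at the same time as a reference in each separate experiment. ED50 is the molar dose that reverses keratinization in 50% of the retinoid-deficient tracheas.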

Cricetinae gen. sp. [2] = assay: Percent activity in the Hamster tracheal organ culture assay at concentration 10e-9 (M); type: functional, Cricetulus griseus, Trachea; procedure, shortened: as §1
Cricetinae gen. sp. [3] = assay: Percent activity in the Hamster tracheal organ culture assay at concentration 10e-8(M); type: functional, Cricetulus griseus, Trachea; procedure, shortened: as §1
Cricetinae gen. sp. [4] = assay: Percent activity in the Hamster tracheal organ culture assay at concentration 10e-10 (M); type: functional, Cricetulus griseus, Trachea; procedure, shortened: as §1
Cricetinae gen. sp. [5] = assay: Percent activity in the Hamster tracheal organ culture assay at concentration 10e-12 (M); type: functional, Cricetulus griseus, Trachea; procedure, shortened: as §1
Cricetinae gen. sp. [6] = assay: Percent activity in the Hamster tracheal organ culture assay at concentration 10e-11 (M); type: functional, Cricetulus griseus, Trachea; procedure, shortened: as §1
Cricetinae gen. sp. [7] = assay: The dose for reversal of keratinization in epithelium of 50% of retinoid-deficient hamster tracheas in organ culture; type: functional, Cricetulus griseus; details: Trachea, read-out: ED50 (the source's name); procedure, shortened: as §1
Cricetinae gen. sp. [8] = assay: Dose for reversal of keratinization in epithelium of 50% of retinoid-deficient hamster tracheas in organ culture in experiment A; type: functional, Cricetulus griseus; details: Trachea, read-out: ED50 (the source's name); procedure, shortened: as §1
Cricetinae gen. sp. [9] = assay: Percent activity in the Hamster tracheal organ culture assay at concentration 10e-12 (M) in experiment C; type: functional, Cricetulus griseus, Trachea; procedure, shortened: as §1
Cricetinae gen. sp. [10] = assay: Percent activity in the Hamster tracheal organ culture assay at concentration 10e-10 (M) in experiment B; type: functional, Cricetulus griseus, Trachea; procedure, shortened: as §1
Cricetinae gen. sp. [11] = assay: Percent activity in the Hamster tracheal organ culture assay at concentration 10e-12 (M) in experiment A; type: functional, Cricetulus griseus, Trachea; procedure, shortened: as §1
Cricetinae gen. sp. [12] = assay: Percent activity in the Hamster tracheal organ culture assay at concentration 10e-11 (M) in experiment B; type: functional, Cricetulus griseus, Trachea; procedure, shortened: as §1
Cricetinae gen. sp. [13] = assay: Dose for reversal of keratinization in epithelium of 50% of retinoid-deficient hamster tracheas in organ culture in experiment D; type: functional, Cricetulus griseus; details: Trachea, read-out: ED50 (the source's name); procedure, shortened: as §1
Cricetinae gen. sp. [14] = assay: Percent activity in the Hamster tracheal organ culture assay at concentration 10e-11 (M) in experiment D; type: functional, Cricetulus griseus, Trachea; procedure, shortened: as §1
Cricetinae gen. sp. [15] = assay: Percent activity in the Hamster tracheal organ culture assay at concentration 10e-11 (M) in experiment A; type: functional, Cricetulus griseus, Trachea; procedure, shortened: as §1
Cricetinae gen. sp. [16] = assay: Dose for reversal of keratinization in epithelium of 50% of retinoid-deficient hamster tracheas in organ culture in experiment B; type: functional, Cricetulus griseus; details: Trachea, read-out: ED50 (the source's name); procedure, shortened: as §1
Cricetinae gen. sp. [17] = assay: Percent activity in the Hamster tracheal organ culture assay at concentration 10e-11 (M) in experiment C; type: functional, Cricetulus griseus, Trachea; procedure, shortened: as §1
Cricetinae gen. sp. [18] = assay: Dose for reversal of keratinization in epithelium of 50% of retinoid-deficient hamster tracheas in organ culture in experiment C; type: functional, Cricetulus griseus; details: Trachea, read-out: ED50 (the source's name); procedure, shortened: as §1
Cricetinae gen. sp. [19] = assay: Percent activity in the Hamster tracheal organ culture assay at concentration 10e-10 (M) in experiment D; type: functional, Cricetulus griseus, Trachea; procedure, shortened: as §1
Cricetinae gen. sp. [20] = assay: Percent activity in the Hamster tracheal organ culture assay at concentration 10e-10 (M) in experiment C; type: functional, Cricetulus griseus, Trachea; procedure, shortened: as §1
Cricetinae gen. sp. [21] = assay: Percent activity in the Hamster tracheal organ culture assay at concentration 10e-12 (M) in experiment B; type: functional, Cricetulus griseus, Trachea; procedure, shortened: as §1
Cricetinae gen. sp. [22] = assay: Percent activity in the Hamster tracheal organ culture assay at concentration 10e-10 (M)
Cricetinae gen. sp. [23] = assay: Percent activity in the Hamster tracheal organ culture assay at concentration 10e-12 (M) in experiment D; type: functional, Cricetulus griseus, Trachea; procedure, shortened: as §1

SMILES: C/C(=C\c1ccc(C(=O)O)cc1)c1ccc2c(c1)C(C)(C)CCO2
- EC50 (Cricetinae gen. sp. [1]): 0.6 nM
- Activity (Cricetinae gen. sp. [2]): 71.4%
- Activity (Cricetinae gen. sp. [3]): 71.4%
- Activity (Cricetinae gen. sp. [4]): 18.6%

SMILES: CC1=C(/C=C/C(C)=C/C=C/C(C)=C/C(=O)O)C(C)(C)CCC1 [TRETINOIN]
- EC50 (Cricetinae gen. sp. [8]): 0.02 nM
- Activity (Cricetinae gen. sp. [9]): 16.7%
- Activity (Cricetinae gen. sp. [10]): 100%
- Activity (Cricetinae gen. sp. [11]): 23.1%
- Activity (Cricetinae gen. sp. [12]): 53.8%
- EC50 (Cricetinae gen. sp. [13]): 0.01 nM
- Activity (Cricetinae gen. sp. [14]): 50%
- Activity (Cricetinae gen. sp. [15]): 41.7%
- EC50 (Cricetinae gen. sp. [16]): 0.009 nM
- Activity (Cricetinae gen. sp. [17]): 50%
- EC50 (Cricetinae gen. sp. [18]): 0.1 nM
- Activity (Cricetinae gen. sp. [19]): 83.7%
- Activity (Cricetinae gen. sp. [20]): 83.3%
- Activity (Cricetinae gen. sp. [21]): 23.1%
- Activity (Cricetinae gen. sp. [22]): 76.9%
- Activity (Cricetinae gen. sp. [23]): 33.3%

Further lines, with some results ahead:

- EC50 (Cricetinae gen. sp. [1]): 0.06 nM
SMILES: CCOC(=O)c1ccc(/C=C(\C)c2ccc3c(c2)C(C)(C)CCS3)cc1
- Activity (Cricetinae gen. sp. [2]): 100%
- Activity (Cricetinae gen. sp. [5]): 33.7%
- Activity (Cricetinae gen. sp. [4]): 53.8%
- Activity (Cricetinae gen. sp. [6]): 28.6%

- EC50 (Cricetinae gen. sp. [1]): 0.1 nM
SMILES: CCOC(=O)c1ccc(/C=C(\C)c2ccc3c(c2)C(C)(C)CCO3)cc1
- Activity (Cricetinae gen. sp. [2]): 100%
- Activity (Cricetinae gen. sp. [4]): 50%
- Activity (Cricetinae gen. sp. [6]): 28.2%

- EC50 (Cricetinae gen. sp. [7]): 0.1 nM
SMILES: CCOC(=O)c1ccc(/C=C(\C)c2ccc3c(c2)C(C)(C)CC[S+]3[O-])cc1 (centres undefined)
- Activity (Cricetinae gen. sp. [2]): 100%
- Activity (Cricetinae gen. sp. [3]): 100%
- Activity (Cricetinae gen. sp. [4]): 57.1%
- Activity (Cricetinae gen. sp. [6]): 11.1%
